Assay results: ChEMBL document CHEMBL1137147, “Low molecular weight thrombin inhibitors with excellent potency, metabolic stability, and oral bioavailability” (Bioorg Med Chem Lett, 2004)

How the values were obtained:
[1] = Area under the curve in dog when administered 1 mg/kg perorally; type: ADME, organism-based, Canis lupus familiaris; parameters: dose 1 mg/kg, route oral; conditions: in vivo, po
Summary of the method: (§1)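 Amorphous TFA salts given orally at 1 mg/kg in 1% methocel to beagle dogs (n = 2). Blood sampled over 8 h post dose plus a final 24 h sample. Drug isolated from plasma by solid-phase extraction and quantified by LC–MS/MS against a standard curve. AUC and t1/2 derived from the concentration–time curve.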

[2] = Plasma half life in dog when administered 1 mg/kg perorally; type: ADME, organism-based, Canis lupus familiaris; parameters: dose 1 mg/kg, route oral; conditions: po; summary of the method: as §1
[3] = target: Prothrombin (Homo sapiens, UniProt P00734); experiment: Inhibition constant against human Thrombin
[4] = Percent free human plasma protein binding after administration of the compound; type: functional
[5] = tested on: Rattus norvegicus; experiment: Percent free rat plasma protein binding after administration of the compound; type: functional
[6] = tested on: Rattus norvegicus; experiment: Effect (10 ug/kg/min) on FeCl3 induced clot formation on carotid artery, expressed as no. of vessel occlusions out of 5 rats; type: functional
Summary of the method: (§2)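 Anesthetized rats given test compound by intravenous infusion at 10 µg/kg/min for 180 min. Topical FeCl3 applied to the carotid artery at 120 min post dose, then carotid blood flow monitored for 60 min. Result is the number of animals with occluded vessels (n = 5 or 6).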

[7] = tested on: Rattus norvegicus; experiment: Effect (10 ug/kg/min) on FeCl3 induced clot formation on carotid artery, expressed as no. of vessel occlusions out of 6 rats; type: functional; summary of the method: as §2

Row | Structure (SMILES) | AUC [1] | half-life [2] | Ki [3] | Activity [4] | Activity [5] | Activity [6] | Activity [7]
1 | C[C@](O)(C(=O)N1CCC[C@H]1C(=O)NCc1cc(Cl)ccc1CN)c1ccccc1 | 21 µM·h | 186 min | 4.7 nM | – | – | – | –
2 | CC(C)(C)[C@@H](O)C(=O)N1CC[C@H]1C(=O)NCc1cc(Cl)ccc1CN | 3.5 µM·h | 204 min | 5 nM | 21% | 26% | 0 | –
3 | NCc1ccc(Cl)cc1CNC(=O)[C@@H]1CCCN1C(=O)[C@H](O)C1CCCCC1 | 1.7 µM·h | 120 min | 0.27 nM | 4% | 36% | – | 0
4 | CC(C)[C@@H](O)C(=O)N1CCC[C@H]1C(=O)NCc1cc(Cl)ccc1CN | 4.9 µM·h | 252 min | 5.6 nM | 63% | 60% | – | 2
5 | NCc1ccc(Cl)cc1CNC(=O)[C@@H]1CCCN1C(=O)[C@@H](O)c1ccccc1 | – | – | 80 nM | – | – | – | –
6 | CC(C)(C1CC1)[C@@H](O)C(=O)N1CC[C@H]1C(=O)NCc1cc(Cl)ccc1CN | 11 µM·h | 282 min | 3.7 nM | 11% | 17% | 0 | –
7 | C[C@@](O)(C(=O)N1CCC[C@H]1C(=O)NCc1cc(Cl)ccc1CN)c1ccccc1 | 14 µM·h | 204 min | 2.7 nM | 15% | 24% | – | 1
8 | CC(C)(C)[C@@H](O)C(=O)N1CCC[C@H]1C(=O)NCc1cc(Cl)ccc1CN | 10 µM·h | 324 min | 2.1 nM | 24% | 54% | – | 0
9 | NCc1ccc(Cl)cc1CNC(=O)[C@@H]1CCCN1C(=O)CO | 30 µM·h | 780 min | 0.5 nM | 1% | 9% | 4 | –
10 | NCc1ccc(Cl)cc1CNC(=O)[C@@H]1CCCN1C(=O)[C@H](O)c1ccccc1 | 1.4 µM·h | 120 min | 0.9 nM | – | – | – | –
